Laboratory results as given in ChEMBL document CHEMBL4312006, “A novel chalcone derivative as Nrf2 activator attenuates learning and memory impairment in a scopolamine-induced mouse model” (Eur J Med Chem, 2020).
Activity calls are given as the source filed them. The rule behind the calls is not given here.

Tests used:
[1] = target: T1, Nuclear factor erythroid 2-related factor 2 (Mus musculus) (UniProt Q60795); assay: Activation of NRF2 in mouse BV2 cells assessed as increase in HO1 protein expression at 3 uM incubated for 6 hrs by Western blot analysis; format: cell-based
T1 sequence (whole entry): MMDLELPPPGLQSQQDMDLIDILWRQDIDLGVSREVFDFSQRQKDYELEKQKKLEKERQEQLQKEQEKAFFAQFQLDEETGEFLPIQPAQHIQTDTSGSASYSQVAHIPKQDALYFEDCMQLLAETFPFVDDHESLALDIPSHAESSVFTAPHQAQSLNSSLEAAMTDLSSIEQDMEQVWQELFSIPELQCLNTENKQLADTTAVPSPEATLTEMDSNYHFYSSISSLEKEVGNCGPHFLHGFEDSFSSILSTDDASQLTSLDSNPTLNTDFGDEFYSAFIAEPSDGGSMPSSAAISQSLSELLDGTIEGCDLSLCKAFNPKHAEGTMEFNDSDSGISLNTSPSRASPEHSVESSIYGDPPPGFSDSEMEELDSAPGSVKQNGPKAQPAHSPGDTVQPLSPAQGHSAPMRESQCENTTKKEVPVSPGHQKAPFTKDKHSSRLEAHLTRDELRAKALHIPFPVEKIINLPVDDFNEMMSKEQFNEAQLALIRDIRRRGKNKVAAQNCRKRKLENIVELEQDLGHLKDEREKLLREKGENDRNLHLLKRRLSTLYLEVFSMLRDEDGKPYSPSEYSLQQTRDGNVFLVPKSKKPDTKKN
Summary of the method: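 BV-2 cells washed in ice-cold PBS and lysed on ice for 40 min in RIPA buffer with protease inhibitors. Nuclear fractions prepared separately. 10 μg protein run on SDS-PAGE and blotted to PVDF. Membranes blocked in 5% skim milk/TBST and probed overnight at 4 °C for Nrf2, HO-1, GCLM or SOD1. HRP secondary with ECL detection. Band densities normalised to Lamin B1 or β-actin.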

[2] = target: T1, Nuclear factor erythroid 2-related factor 2 (Mus musculus); assay: Activation of NRF2 in mouse BV2 cells assessed as inhibition of LPS-stimulated NO production preincubated for 6 hrs followed by LPS stimulation for 24 hrs by Griess reagent-based assay; format: cell-based
Summary of the method: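 BV-2 cells pretreated with a range of compound concentrations for 6 h, then stimulated with 1 µg/mL LPS for 24 h. Medium nitrite measured by Griess reaction (sulfanilamide/phosphoric acid, then NED, 5 min each at room temperature in the dark). Absorbance at 540 nm read against a nitrite standard curve.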

[3] = target: T1, Nuclear factor erythroid 2-related factor 2 (Mus musculus); assay: Activation of NRF2 in mouse BV2 cells assessed reduction of LPS-stimulated TNF-alpha level preincubated for 3 hrs followed by LPS stimulation for 24 hrs by ELISA; format: cell-based
Summary of the method: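 BV-2 cells pre-incubated with a range of compound concentrations for 3 h, then stimulated with 0.2 μg/mL LPS for 24 h. TNF-α or IL-6 in the culture medium quantified by sandwich ELISA kits. Compared with LPS-treated control by one-way ANOVA with Dunnett's test.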

CYP1A2 = target: T2, CYP1A2 (Homo sapiens, UniProt P05177); assay: Inhibition of CYP1A2 (unknown origin) assessed as remaining activity relative to control; format: ADME
T2 sequence (P05177 whole entry): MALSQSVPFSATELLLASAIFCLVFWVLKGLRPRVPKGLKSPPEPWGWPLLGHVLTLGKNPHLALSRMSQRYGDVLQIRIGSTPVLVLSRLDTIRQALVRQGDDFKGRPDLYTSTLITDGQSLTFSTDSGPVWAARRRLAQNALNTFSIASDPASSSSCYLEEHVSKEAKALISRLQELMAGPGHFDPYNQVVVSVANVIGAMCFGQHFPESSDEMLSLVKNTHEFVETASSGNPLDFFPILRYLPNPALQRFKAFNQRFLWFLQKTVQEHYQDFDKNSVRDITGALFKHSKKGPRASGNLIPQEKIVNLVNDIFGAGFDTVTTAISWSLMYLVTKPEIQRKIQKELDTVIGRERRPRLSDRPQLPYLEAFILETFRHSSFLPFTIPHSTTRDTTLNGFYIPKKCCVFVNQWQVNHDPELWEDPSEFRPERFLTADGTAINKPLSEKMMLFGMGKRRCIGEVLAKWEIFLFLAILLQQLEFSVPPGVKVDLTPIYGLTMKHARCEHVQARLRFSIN

Structure (SMILES): CN1CCN(C(=O)COc2ccc(C(=O)/C=C/c3ccccc3C(F)(F)F)cc2)CC1.Cl
- Activity [1]: Active
- Activity [2]: Dose-dependent effect
- Activity [3]: Dose-dependent effect
- activity (CYP1A2): 98.5%
